Measured values as given in ChEMBL document CHEMBL1142703, “Novel ligands for the chemokine receptor-3 (CCR3): a receptor-modeling study based on 5D-QSAR” (J Med Chem, 2005).
pKi: −log10 of the molar value.

Target: T1, C-C chemokine receptor type 3 (Homo sapiens, UniProt P51677)
T1 sequence (P51677 whole entry): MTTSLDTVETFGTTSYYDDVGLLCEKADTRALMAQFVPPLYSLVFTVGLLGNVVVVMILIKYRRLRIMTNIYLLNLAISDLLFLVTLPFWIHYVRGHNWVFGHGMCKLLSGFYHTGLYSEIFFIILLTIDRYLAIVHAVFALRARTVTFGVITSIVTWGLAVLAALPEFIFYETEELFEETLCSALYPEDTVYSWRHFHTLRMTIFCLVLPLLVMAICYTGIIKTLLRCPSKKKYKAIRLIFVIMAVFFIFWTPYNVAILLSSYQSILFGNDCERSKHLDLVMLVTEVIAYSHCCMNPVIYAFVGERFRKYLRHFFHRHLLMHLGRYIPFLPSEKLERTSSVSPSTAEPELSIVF
Assay: Inhibition of [125I]eotaxin-1 binding to human chemokine receptor (hCCR3-C1)
Summary of the method: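 K562 leukemia myelogenic blast cells transfected with human CCR3 (hCCR3-C1). Binding of the radioligand 125I-eotaxin-1 was measured in a scintillation proximity format. Controls: specific binding with no displacer added, and nonspecific binding with unlabeled eotaxin or test compound added. Bound radioactivity was counted by scintillation. Ki was obtained by iterative fitting of the data to a law-of-mass-action model.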

Q: `COc1ccc(NC(=O)NCC(c2ccccc2OC)N2CCN(C3CCCCC3)CC2)cc1` (stereo unspecified) was tested. Which pKi did it give?
A: 4.98
